{"source": "paper PMC6511231", "about": "(Cell reports, 2018)", "key": {"[1]": {"tested_on": "HeLaLIN28A", "experiment": "let-7-sensitive dual luciferase reporter assay, HeLaLIN28A", "format": "cell-based, human", "details": "LI71 50–100 μM, 48 hr", "procedure,_shortened": "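A HeLa clone stably expressing low-level FLAG-LIN28A plus the 8×let-7 Renilla/firefly dual-luciferase sensor was treated 48 hr with vehicle (DMSO) or test compound at the indicated concentrations. Dual luciferase activity was then assayed, with firefly as internal control. Runs used 3 or 5 biological replicates; Student's t test against vehicle.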"}, "[2]": {"experiment": "Cellular toxicity", "format": "cell-based", "details": "high micromolar concentrations"}, "[3]": {"tested_on": "HeLaLIN28B", "experiment": "let-7-sensitive dual luciferase reporter assay, HeLaLIN28B", "format": "cell-based, human", "details": "LI71 50–100 μM, 48 hr", "procedure,_shortened": "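HeLa clone stably expressing N-FLAG-LIN28B at low level, from retroviral transduction, puromycin selection and single-cell sorting. Cells were lentivirally transduced with the let-7 dual luciferase sensor: LTR-driven Renilla with eight let-7 sites in the 3′ UTR plus HSV-TK firefly control, as a G418-selected polyclonal pool. Cells received test compound or DMSO vehicle, then were lysed for dual luciferase readout normalised to blank samples.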"}, "[4]": {"molecular_target": "human LIN28ΔF73A (Homo sapiens, UniProt Q9H9Z2, F73A)", "sequence (Q9H9Z2 16-187 F73A)": "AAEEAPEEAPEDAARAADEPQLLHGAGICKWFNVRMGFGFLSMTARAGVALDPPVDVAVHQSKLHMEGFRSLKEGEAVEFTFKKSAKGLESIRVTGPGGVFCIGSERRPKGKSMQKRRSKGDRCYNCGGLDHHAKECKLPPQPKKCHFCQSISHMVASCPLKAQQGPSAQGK", "experiment": "Competition / dose-response fluorescence polarization assay with LIN28ΔF73A", "format": "binding", "details": "preE-let-7f, preE-let-7a, preE-let-7d, preE-let-7g", "procedure,_shortened": "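Recombinant human LIN28ΔF73A (150 nM in the screening master mix; set at the FP-titration Kd for competition) was mixed with 2 nM FAM-labelled preE-let-7 probe (let-7f, -7a, -7d or -7g) in buffer M (100 mM NaCl, 20 mM Tris-HCl pH 7.0, 5 mM MgCl2, 10% glycerol, 5 mM DTT, 0.1% NP-40). Test compound was dispensed at 12 concentrations, 50 μM–20 nM. IC50 came from a 1:1 inhibition fit; each assay was run at least twice.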"}, "[5]": {"experiment": "Solubility in solution", "format": "physicochemical", "details": "water / solution"}}, "note": "Entries after “also recorded” stand apart in the source; their conditions may differ.", "data": [{"smiles": "CCOc1cccc2c1N[C@@H](c1ccc(C(=O)O)cc1)[C@H]1CC=C[C@@H]21", "note": "[LI71]", "values": [{"measurement": "Relative Renilla luciferase activity", "setting": "[1]", "result": "significantly reduce the relative Renilla luciferase activity"}, {"measurement": "Cellular toxicity", "setting": "[2]", "result": "low cellular toxicity"}, {"measurement": "Relative Renilla luciferase activity", "setting": "[3]", "result": "significantly reduce the relative Renilla luciferase activity"}, {"measurement": "IC50s with four let-7 pre-elements", "setting": "[4]", "result": "all within the low micromolar range"}, {"measurement": "Solubility", "setting": "[5]", "result": "better water solubility; also recorded: ample solubility in solution"}]}]}
